Bioassay records from PubChem BioAssay.
Rows were chosen to be rich in hits. Some 1.7% of all compounds tested hit in one or more screens of this group.
V-ATPase pHluor – alters yeast V-ATPase proton transport. S. cerevisiae, pHLuorin cytosolic pH fluorescence. response, % at 10 µM. 0.37% of 350,000 active; in the data active = response mostly above about 7.3%, no sharp cut-off; inactive = mostly below about 5.4%; also: actives read high
Vif imaging – HIV Vif inhibition; inhibition, % at 7.49 µM; HEK293T cells, Vif self-association by quenched fluorescence, imaging, 24 h; 0.35% of 340,000 active; in the data active = inhibition above about 50%, passing the limit was not always enough; inconclusive = no clear call, values can overlap the other calls; inactive = below about 31%
SR-BI HDL uptake – mouse SR-BI HDL lipid transfer inhibition. Q61009. ldlA[mSR-BI] CHO cells, DiI-HDL uptake fluorescence, 3 h. inhibition, % at 12.5 µM. 0.96% of 320,000 active;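 active = mean replicate inhibition of at least 70% and a set share of replicates each scoring 70 or more; inconclusive = meets just one of the two criteria; inactive = fails both criteria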;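 also: 0% = median of neutral control wells and 100% = median of positive control wells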
Target sequence (Q61009 whole entry, looked up): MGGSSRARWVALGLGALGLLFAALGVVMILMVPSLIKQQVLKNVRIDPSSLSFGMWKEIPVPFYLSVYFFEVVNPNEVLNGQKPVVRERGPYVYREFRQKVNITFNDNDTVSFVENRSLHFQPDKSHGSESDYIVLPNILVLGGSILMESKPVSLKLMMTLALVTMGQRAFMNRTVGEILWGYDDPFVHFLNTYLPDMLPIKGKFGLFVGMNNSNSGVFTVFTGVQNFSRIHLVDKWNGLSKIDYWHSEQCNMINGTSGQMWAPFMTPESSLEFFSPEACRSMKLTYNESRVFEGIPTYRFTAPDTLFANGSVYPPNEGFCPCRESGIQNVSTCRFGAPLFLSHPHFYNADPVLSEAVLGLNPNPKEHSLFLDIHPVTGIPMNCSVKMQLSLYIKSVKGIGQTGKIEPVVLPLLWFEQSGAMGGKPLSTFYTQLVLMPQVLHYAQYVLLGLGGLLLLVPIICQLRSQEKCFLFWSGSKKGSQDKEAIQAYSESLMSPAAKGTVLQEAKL
NTR1 agonist – agonists of human neurotensin receptor NTR1 | P30989 | NTR1-U2OS beta-arrestin-GFP spot imaging, agonist mode | activation, % at 20 µM | 0.17% of 330,000 active | AID 493036;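 active = activation at or above 40% of the spot to cytoplasm intensity ratio, with at least 20 cells analyzed; inconclusive = wells under 20 cells, flagged as cytotoxic or low count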;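 also: 0% = DMSO without peptide and 100% = 100 nM NTR1 peptide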
CaV13 ICDI inh – Disruptors of the CACNA1D IQ motif to Ca2+-dependent inactivation inhibitor domain association, primary screening, Förster resonance energy transfer in intact living …. HEK cells, CFP/YFP FRET ICDI-IQ, plate reader, 10 min; percent FRET-ratio fall versus neutral wells. inhibition, % at 12.3 µM. 0.098% of 340,000 active;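 active = mean replicate inhibition of at least 30% and at least 1% of replicates passing that level; inconclusive = only one of the two criteria is met; inactive = neither criterion is met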;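 also: 0% = median of the neutral control wells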
SR-BI DiI-HDL act – activators of SR-BI mediated HDL lipid uptake. CHO ldlA[mSR-BI] cells, DiI-HDL uptake fluorescence, 3 h; 100 = double the neutral-control signal. activation, % at 12.5 µM. 0.096% of 320,000 active. AID 504775;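 active = mean replicate activation of at least 60% and every replicate at or above 60%; inconclusive = mean or all-replicate condition met, but not both; inactive = mean below 60% and not all replicates reaching 60%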;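 also: 0% = median plate neutral-control signal and 100% = twice that signal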
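System: LDL receptor-deficient CHO ldlA cells overexpressing murine SR-BI | Timing: 3 h uptake period with compound, 37 °C | Medium: HEPES-buffered (25 mM, pH 7.4) F12 plus 0.5% BSA | Dosing: Single-point compound dose | Signal: Bottom-read fluorescence, 550/595 nm | Read-out: Retained DiI signal reflecting DiI-HDL uptake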
* hit, by the source's call.

How did CSc1cccc(NC(=S)N2CCC(N(C)C3CCCC3)CC2)c1 do in these assays?
V-ATPase pHluor: -6; Vif imaging: -12; SR-BI HDL uptake: -14; NTR1 agonist: 0; CaV13 ICDI inh: -6; SR-BI DiI-HDL act: 14

Results for Cc1cc2cc(CNC(=O)c3cc4ccccc4o3)ccc2n1C ?
NTR1 agonist: -6

What do the screens show for `O=C1C=CC(=O)c2c(O)c(N3CCN(CCOCCO)CC3)c(Br)c(O)c21`?
V-ATPase pHluor: -4; Vif imaging: 72*; SR-BI HDL uptake: 5; CaV13 ICDI inh: -3; SR-BI DiI-HDL act: -5

How did CCOC(=O)c1cc(-c2ccccc2)sc1NC(=O)C(C)(C)C do in these assays?
V-ATPase pHluor: -1; Vif imaging: -9; SR-BI HDL uptake: 41; NTR1 agonist: 1; SR-BI DiI-HDL act: -41

What do the screens show for `CCc1nnc(N/N=C/c2ccc(N3CCC(C)CC3)c([N+](=O)[O-])c2)n1N`?
V-ATPase pHluor: 16*; Vif imaging: -4; SR-BI HDL uptake: -5; NTR1 agonist: 1; CaV13 ICDI inh: -5; SR-BI DiI-HDL act: 5

How did Cn1cccc1-c1nc2ccc(NC(=O)c3ccc([N+](=O)[O-])cc3)cc2[nH]1 do in these assays?
V-ATPase pHluor: 2; Vif imaging: -6; SR-BI HDL uptake: 87*; NTR1 agonist: 10; CaV13 ICDI inh: -6; SR-BI DiI-HDL act: -87

Results for Cc1cc(C)n(-c2ccc(C(=O)OCC(=O)Nc3ccc(Cl)cc3[N+](=O)[O-])cc2)n1 ?
V-ATPase pHluor: 3; Vif imaging: 3; SR-BI HDL uptake: 30; NTR1 agonist: 0; CaV13 ICDI inh: -6; SR-BI DiI-HDL act: -30

How did Cc1cccc(C(=O)N2CCCC(N3CCN(c4ccc(F)cc4)CC3)C2)n1 (stereo not given) do in these assays?
V-ATPase pHluor: 3; Vif imaging: 1; SR-BI HDL uptake: -18; NTR1 agonist: 1; CaV13 ICDI inh: -5; SR-BI DiI-HDL act: 18

Results for CCOC(=O)C1CCN(S(=O)(=O)c2cccc(-c3cn4cc(C)ccc4n3)c2)CC1 ?
V-ATPase pHluor: 0; Vif imaging: 64*; SR-BI HDL uptake: 1; NTR1 agonist: 4; CaV13 ICDI inh: -6; SR-BI DiI-HDL act: -1

Results for O=C(N/N=C\c1cn[nH]c1-c1ccccc1)c1ccc([N+](=O)[O-])cc1 ?
V-ATPase pHluor: 0; Vif imaging: 1; SR-BI HDL uptake: 9; NTR1 agonist: -2; CaV13 ICDI inh: -19; SR-BI DiI-HDL act: -9

Results for COC(=O)C1=C(C)N(Cc2ccc(OC)c(OC)c2)C(=O)C1 ?
V-ATPase pHluor: -1; Vif imaging: 5; SR-BI HDL uptake: 1; NTR1 agonist: 0; CaV13 ICDI inh: 0; SR-BI DiI-HDL act: -1

What do the screens show for `CCC1(c2ccc(Cl)cc2)NC(=O)N(CC(=O)NCc2ccc(F)cc2)C1=O` (stereo not given)?
V-ATPase pHluor: 4; Vif imaging: -9; SR-BI HDL uptake: 5; NTR1 agonist: -1; CaV13 ICDI inh: -3; SR-BI DiI-HDL act: -5

How did COc1ccc(CNC(=O)CN(C(=O)c2csnn2)c2cccc3c2CCCC3)cc1 do in these assays?
V-ATPase pHluor: 5; Vif imaging: 6; SR-BI HDL uptake: 76*; NTR1 agonist: 4; CaV13 ICDI inh: -4; SR-BI DiI-HDL act: -76

Results for O=C(CCc1nnc(CCCc2ccccc2)o1)NCCCC1CCCC1 ?
V-ATPase pHluor: 2; Vif imaging: -2; SR-BI HDL uptake: -2; NTR1 agonist: 1; CaV13 ICDI inh: -7; SR-BI DiI-HDL act: 2

What do the screens show for `O=C(N/N=C/c1cc(Br)ccc1O)C(=O)Nc1ccccc1OC(F)(F)C(F)F`?
V-ATPase pHluor: -1; SR-BI HDL uptake: 129*; CaV13 ICDI inh: -8; SR-BI DiI-HDL act: -129

Results for CC1CC(C)CN(C(=O)C(C)N2CCN(S(=O)(=O)c3ccc(Br)s3)CC2)C1 (stereo not given) ?
V-ATPase pHluor: -1; Vif imaging: -11; SR-BI HDL uptake: -5; NTR1 agonist: 3; CaV13 ICDI inh: -6; SR-BI DiI-HDL act: 5

Results for CCOC(=O)N/N=C/c1ccc(OCCSc2ccc(Cl)cc2)c(OCC)c1 ?
V-ATPase pHluor: 0; Vif imaging: 1; SR-BI HDL uptake: 74*; NTR1 agonist: 12; CaV13 ICDI inh: -4; SR-BI DiI-HDL act: -74

Results for Cc1c(C(=O)N2CCCCC2)sc(NC(=O)C2CC2)c1C#N ?
V-ATPase pHluor: -1; Vif imaging: -1; SR-BI HDL uptake: -241; NTR1 agonist: 0; CaV13 ICDI inh: -8; SR-BI DiI-HDL act: 241*

What do the screens show for `COc1ccc(CNC(=O)COC(=O)Cc2ccc(Cl)cc2Cl)cc1`?
V-ATPase pHluor: 2; Vif imaging: 7; SR-BI HDL uptake: -22; NTR1 agonist: -2; CaV13 ICDI inh: -13; SR-BI DiI-HDL act: 22

Results for NNC(=O)c1snnc1-c1ccccc1 ?
V-ATPase pHluor: 6; Vif imaging: 3; SR-BI HDL uptake: -14; NTR1 agonist: 1; CaV13 ICDI inh: -16; SR-BI DiI-HDL act: 14

How did COc1ccc(OC)c(CN2CCN(C(=O)c3ccc(S(=O)(=O)Nc4ccccc4F)cc3)CC2)c1 do in these assays?
V-ATPase pHluor: 1; Vif imaging: 4; SR-BI HDL uptake: 58; NTR1 agonist: 0; CaV13 ICDI inh: -2; SR-BI DiI-HDL act: -58

Results for COc1cc(C(=O)NC(=S)Nc2ccc(N3CCCC3)cc2)cc(OC)c1OC ?
V-ATPase pHluor: 0; Vif imaging: 7; SR-BI HDL uptake: 75*; NTR1 agonist: 3; CaV13 ICDI inh: -5; SR-BI DiI-HDL act: -75

Results for C=CCOC(=O)C(C#N)c1nc2ccccc2nc1N1CCN(c2ccccc2OC)CC1 (stereo not given) ?
V-ATPase pHluor: -1; Vif imaging: -13; SR-BI HDL uptake: 82*; NTR1 agonist: 2; CaV13 ICDI inh: -4; SR-BI DiI-HDL act: -82

How did Cc1ccc(C2=NS(=O)(=O)N(C)C(C(=O)Nc3cc(C)n(CC(=O)N4CCC(C)CC4)n3)=C2)cc1 do in these assays?
V-ATPase pHluor: 3; Vif imaging: -3; SR-BI HDL uptake: 86*; NTR1 agonist: 0; CaV13 ICDI inh: -13; SR-BI DiI-HDL act: -86

What do the screens show for `COc1ccc(-c2csc(NC(=O)c3ccc(N4C(=O)CCC4=O)cc3)n2)cc1`?
V-ATPase pHluor: -3; Vif imaging: 26; SR-BI HDL uptake: 40; NTR1 agonist: 3; CaV13 ICDI inh: -7; SR-BI DiI-HDL act: -40

What do the screens show for `CCOC(=O)N1CCC(N2C(=O)c3cc(C(=O)NC4CCCCC4)ccc3C2O)CC1` (stereo not given)?
V-ATPase pHluor: -5; Vif imaging: -2; SR-BI HDL uptake: 44; NTR1 agonist: 4; CaV13 ICDI inh: 38*; SR-BI DiI-HDL act: -44

Results for O=C(NCC1CC1)NC(=O)c1c(F)cccc1Cl ?
V-ATPase pHluor: -1; Vif imaging: 50*; SR-BI HDL uptake: -6; NTR1 agonist: 3; CaV13 ICDI inh: -4; SR-BI DiI-HDL act: 6
